In publication PMC5519669 (Forensic Toxicology, 2017):
Entries after “also recorded” stand apart in the source; their conditions may differ.

How the values were obtained:
[1] = Clearance in rat liver microsome incubation; type: in vitro ADME; details: for half-life at 1 µM / microsomal CLint at 1 µM: male, Sprague-Dawley, rat, pooled rat liver microsomes, pH 7.4; for Parent compound after incubation: rat liver microsome incubations, after 3 h incubations; for ER (extraction ratio) / CLH (estimated hepatic clearance) / CLint (estimated intrinsic clearance): rat liver microsomes; for CLH (estimated hepatic clearance): from CLint and liver blood flow; for CLint (estimated intrinsic clearance): scaled to whole-liver dimensions
[2] = Clearance in human liver microsome incubation; type: in vitro ADME; details: for Parent compound after incubation: human liver microsome incubations, after 3 h incubations; for ER (extraction ratio) / CLH (estimated hepatic clearance) / CLint (estimated intrinsic clearance): human liver microsomes; for CLH (estimated hepatic clearance): from CLint and liver blood flow; for CLint (estimated intrinsic clearance): scaled to whole-liver dimensions
[3] = Rat plasma kinetics after intraperitoneal injection; type: in vivo; details: for AUC(0-inf) / AUC(0-t) / Cmax / half-life: 3 mg/kg; for half-life: non-compartmental analysis; for Untransformed parent compound in plasma: 24 h post-dosing
male rats = experiment: Rectal body temperature; type: in vivo, rat; details: 3 mg/kg i.p.; for Hypothermic effect compared to vehicle injection: 3 mg/kg; for Mean rectal body temperature versus vehicle: at 15 and 30 min and 1, 2, and 4 h post-injection
Outline: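 Male Long–Evans rats (49 days old, jugular-catheterised, n = 4/group) were housed singly in metabolic cages and given test compound i.p. at 3 mg/mL in 7.8% polysorbate 80/92.2% saline at 1 mL/kg, with a vehicle group. Rectal temperature was taken by digital thermometer 15 min pre-dose and 15, 30 min, 1, 2, 4, 8, 24 h post-dose. Analysis used mixed two-factor ANOVA, then Dunnett's tests versus vehicle per time point.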

[4] = male, human, pooled human liver microsomes, pH 7.4
[5] = male, Long-Evans, rat, plasma, ip
[6] = male, Long-Evans, rat, plasma, ip, Half-life, rat plasma, 3 mg/kg i.p.

## CC(C)(NC(=O)c1cn(CCCCCF)c2ccccc12)c1ccccc1 [5F-CUMYL-PICA, 1-(5-fluoropentyl)-N-(2-phenylpropan-2-yl)-1H-indole-3-carboxamide]
[1]
  half-life at 1 µM: 1.19 min
  microsomal CLint at 1 µM: 580 µL/min/mg
  Parent compound after incubation: still detectible
  ER (extraction ratio): 0.95
  CLH (estimated hepatic clearance): 52.44 mL/min/kg body wt.
  CLint (estimated intrinsic clearance): 1048.24 mL/min/kg body wt.
[2]
  Parent compound after incubation: still detectible
  ER (extraction ratio): 0.96
  CLH (estimated hepatic clearance): 19.15 mL/min/kg body wt.
  CLint (estimated intrinsic clearance): 453.05 mL/min/kg body wt.
[2]; [4]
  half-life at 1 µM: 1.77 min
  microsomal CLint at 1 µM: 390 µL/min/mg
[3]; [5]
  AUC(0-inf): 843 ng·h/mL
  AUC(0-t): 582 ng·h/mL
  Cmax: 65.2 ng/mL
[3]; [6]
  half-life: 720 min
[3]; rat plasma, 3 mg/kg i.p.
  Untransformed parent compound in plasma: detectible
Male rats
  Hypothermic effect compared to vehicle injection: produced hypothermic effects; also recorded: moderate hypothermic effects
  Mean rectal body temperature versus vehicle: significant hypothermic effects

## CCCCCn1cc(C(=O)NC(C)(C)c2ccccc2)c2ccccc21 [CUMYL-PICA, 1-pentyl-N-(2-phenylpropan-2-yl)-1H-indole-3-carboxamide]
[1]
  half-life at 1 µM: 2.24 min
  microsomal CLint at 1 µM: 310 µL/min/mg
  Parent compound after incubation: still detectible
  ER (extraction ratio): 0.91
  CLH (estimated hepatic clearance): 50.22 mL/min/kg body wt.
  CLint (estimated intrinsic clearance): 556.88 mL/min/kg body wt.
[2]
  Parent compound after incubation: still detectible
  ER (extraction ratio): 0.87
  CLH (estimated hepatic clearance): 17.43 mL/min/kg body wt.
  CLint (estimated intrinsic clearance): 135.46 mL/min/kg body wt.
[2]; [4]
  half-life at 1 µM: 5.92 min
[3]; [5]
  AUC(0-inf): 1210 ng·h/mL
  AUC(0-t): 1090 ng·h/mL
  Cmax: 130 ng/mL
[3]; [6]
  half-life: 420 min
[3]; rat plasma, 3 mg/kg i.p.
  CL/F (observed apparent clearance): 43.31 mL/min/kg body wt.
  half-life: 436 min
  Untransformed parent compound in plasma: detectible
Male rats
  Hypothermic effect compared to vehicle injection: produced hypothermic effects; also recorded: moderate hypothermic effects
  Mean rectal body temperature versus vehicle: significantly reduced
